What was measured:
[1] = test system: PC-3; assay: Cell cycle arrest in human PC3 cells assessed as accumulation at subG1 phase at 1 uM after 24 hrs by propidium iodide staining-based FACS flow cytometric analysis (reference value: 13.1%); assay type: functional
Procedure, shortened: (§1)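 PC-3 cells (1×10^6/well) exposed 24 h to test agent at 1, 5 or 10 μM. Cells washed twice in ice-cold PBS, fixed in 70% ethanol for 30 min, then treated with RNase A (0.1 mg/mL, 37 °C, 30 min). Propidium iodide staining 30 min on ice in the dark. DNA content read by flow cytometry with 488 nm excitation and doublet discrimination, 10,000 events.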

[2] = test system: PC-3; assay: Cell cycle arrest in human PC3 cells assessed as accumulation at M phase at 5 uM after 24 hrs by propidium iodide staining-based FACS flow cytometric analysis (reference value: 3%); assay type: functional; procedure, shortened: as §1
[3] = test system: PC-3; assay: Cell cycle arrest in human PC3 cells assessed as accumulation at M phase at 10 uM after 24 hrs by propidium iodide staining-based FACS flow cytometric analysis (reference value: 3%); assay type: functional; procedure, shortened: as §1
[4] = test system: PC-3; assay: Cell cycle arrest in human PC3 cells assessed as accumulation at M phase at 1 uM after 24 hrs by propidium iodide staining-based FACS flow cytometric analysis (reference value: 3%); assay type: functional; procedure, shortened: as §1
[5] = test system: PC-3; assay: Antiproliferative activity against human PC3 cells after 48 hrs by sulforhodamine B assay; assay type: functional, cell-based; conditions: PC-3, 48 h
[6] = test system: PC-3; assay: Cell cycle arrest in human PC3 cells assessed as accumulation at S phase at 10 uM after 24 hrs by propidium iodide staining-based FACS flow cytometric analysis (reference value: 8.5%); assay type: functional; procedure, shortened: as §1
[7] = test system: PC-3; assay: Cell cycle arrest in human PC3 cells assessed as accumulation at subG1 phase at 10 uM after 24 hrs by propidium iodide staining-based FACS flow cytometric analysis (reference value: 13.1%); assay type: functional; procedure, shortened: as §1
[8] = test system: THP-1; assay: Antiproliferative activity against human THP1 cells after 48 hrs by sulforhodamine B assay; assay type: functional, cell-based; conditions: THP-1, 48 h
[9] = test system: A549; assay: Antiproliferative activity against human A549 cells after 48 hrs by sulforhodamine B assay; assay type: functional, cell-based; conditions: A549, 48 h
[10] = test system: MCF7; assay: Antiproliferative activity against human MCF7 cells after 48 hrs by sulforhodamine B assay; assay type: functional, cell-based; conditions: MCF7, 48 h
[11] = test system: PC-3; assay: Cell cycle arrest in human PC3 cells assessed as accumulation at subG1 phase after 24 hrs by propidium iodide staining-based FACS flow cytometric analysis; assay type: functional; procedure, shortened: as §1
[12] = test system: PC-3; assay: Cell cycle arrest in human PC3 cells assessed as accumulation at S phase at 5 uM after 24 hrs by propidium iodide staining-based FACS flow cytometric analysis (reference value: 8.5%); assay type: functional; procedure, shortened: as §1
[13] = test system: PC-3; assay: Cell cycle arrest in human PC3 cells assessed as accumulation at G0/G1 phase at 10 uM after 24 hrs by propidium iodide staining-based FACS flow cytometric analysis (reference value: 68.2%); assay type: functional; procedure, shortened: as §1
[14] = test system: HEp-2; assay: Antiproliferative activity against human Hep2 cells after 48 hrs by sulforhodamine B assay; assay type: functional, cell-based; conditions: HEp-2, 48 h
[15] = test system: HCT-116; assay: Antiproliferative activity against human HCT116 cells after 48 hrs by sulforhodamine B assay; assay type: functional, cell-based; conditions: HCT-116, 48 h
[16] = test system: PC-3; assay: Cell cycle arrest in human PC3 cells assessed as accumulation at G0/G1 phase at 1 uM after 24 hrs by propidium iodide staining-based FACS flow cytometric analysis (reference value: 68.2%); assay type: functional; procedure, shortened: as §1
[17] = test system: PC-3; assay: Cell cycle arrest in human PC3 cells assessed as accumulation at G0/G1 phase at 5 uM after 24 hrs by propidium iodide staining-based FACS flow cytometric analysis (reference value: 68.2%); assay type: functional; procedure, shortened: as §1
[18] = test system: PC-3; assay: Cell cycle arrest in human PC3 cells assessed as accumulation at S phase at 1 uM after 24 hrs by propidium iodide staining-based FACS flow cytometric analysis (reference value: 8.5%); assay type: functional; procedure, shortened: as §1
[19] = test system: PC-3; assay: Cell cycle arrest in human PC3 cells assessed as accumulation at subG1 phase at 5 uM after 24 hrs by propidium iodide staining-based FACS flow cytometric analysis (reference value: 13.1%); assay type: functional; procedure, shortened: as §1
[20] = molecular target: Transcription factor p65 (Homo sapiens) (UniProt Q04206); assay: Inhibition of NFkappaB p65 in nuclear extract of human PC3 cells assessed as reduction in binding to consensus DNA sequence at 1 uM after 24 hrs relative to control; assay type: cell-based; conditions: PC-3
Chain of Transcription factor p65 (Homo sapiens) (Q04206 whole entry): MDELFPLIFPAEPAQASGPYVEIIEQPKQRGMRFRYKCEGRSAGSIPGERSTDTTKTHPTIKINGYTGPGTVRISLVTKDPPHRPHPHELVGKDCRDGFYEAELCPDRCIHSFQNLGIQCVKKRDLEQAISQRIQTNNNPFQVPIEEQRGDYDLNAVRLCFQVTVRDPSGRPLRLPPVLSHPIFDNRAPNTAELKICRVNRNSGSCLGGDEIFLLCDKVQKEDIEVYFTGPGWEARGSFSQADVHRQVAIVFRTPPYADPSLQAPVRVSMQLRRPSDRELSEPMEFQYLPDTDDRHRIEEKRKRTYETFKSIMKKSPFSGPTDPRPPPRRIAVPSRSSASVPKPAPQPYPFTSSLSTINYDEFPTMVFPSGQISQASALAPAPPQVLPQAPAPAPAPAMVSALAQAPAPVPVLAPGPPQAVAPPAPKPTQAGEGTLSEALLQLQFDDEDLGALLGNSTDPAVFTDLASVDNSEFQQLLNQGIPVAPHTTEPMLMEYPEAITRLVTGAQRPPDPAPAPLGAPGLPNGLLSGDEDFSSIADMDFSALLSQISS
Procedure, shortened: (§2)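 PC-3 cells (5×10^6) treated 24 h at varied concentrations. Nuclear extract made by hypotonic lysis (HEPES/KOH pH 7.9) followed by high-salt extraction. Nuclear protein (20 µg) incubated overnight at 4 °C in wells carrying immobilized NF-κB DNA consensus element, then anti-p65 primary antibody 1 h and HRP secondary 1 h. Substrate 30 min, OD 450 nm, normalized to untreated control = 100%.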

[21] = molecular target: Transcription factor p65 (Homo sapiens) (UniProt Q04206); assay: Inhibition of NFkappaB p65 in nuclear extract of human PC3 cells assessed as reduction in binding to DNA response element after 24 hrs; assay type: cell-based; conditions: PC-3; procedure, shortened: as §2
[22] = molecular target: Transcription factor p65 (Homo sapiens) (UniProt Q04206); assay: Inhibition of NFkappaB p65 in nuclear extract of human PC3 cells assessed as reduction in binding to consensus DNA sequence at 5 uM after 24 hrs relative to control; assay type: cell-based; conditions: PC-3; procedure, shortened: as §2
[23] = molecular target: Transcription factor p65 (Homo sapiens) (UniProt Q04206); assay: Inhibition of NFkappaB p65 in nuclear extract of human PC3 cells assessed as reduction in binding to consensus DNA sequence at 10 uM after 24 hrs relative to control; assay type: cell-based; conditions: PC-3; procedure, shortened: as §2

| IC50 [5] [µM] | IC50 [8] [µM] | IC50 [9] [µM] | IC50 [10] [µM] | IC50 [15] [µM] | SMILES | Activity [1] [%] | Activity [2] [%] | Activity [3] [%] | Activity [4] [%] | Activity [6] [%] | Activity [7] [%] | Activity [11] | Activity [12] [%] | Activity [13] [%] | IC50 [14] [µM] | Activity [16] [%] | Activity [17] [%] | Activity [18] [%] | Activity [19] [%] | other results |
| --- | --- | --- | --- | --- | --- | --- | --- | --- | --- | --- | --- | --- | --- | --- | --- | --- | --- | --- | --- | --- |
| 0.1 | 0.3 | 100 | 0.8 | 100 | CC1=C2[C@H]3OC(=O)C4(C[C@H](c5ccc(Br)cc5)N(c5ccccc5)O4)[C@@H]3CC[C@@]2(C)C=CC1=O (some centres not stated) | 33.8 | 0.8 | 1.3 | 1.6 | 4.9 | 42.8 | Dose-dependent effect | 4.4 | 53.2 | 100 | 55.3 | 55.8 | 4.2 | 34.7 | – |
| 0.01 | 0.5 | 31 | 0.3 | 37 | CC1=C2[C@H]3OC(=O)C4(C[C@@H](c5ccc(Br)cc5)N(c5ccccc5)O4)[C@@H]3CC[C@@]2(C)C=CC1=O (some centres not stated) | 25.6 | 1.2 | 0.4 | 2 | 0.4 | 67.9 | Dose-dependent effect | 4.5 | 3.1 | 65 | 60.9 | 43.5 | 6.2 | 39.7 | inhibition [20]: 20%; inhibition [21]: Dose-dependent effect; inhibition [22]: 43%; inhibition [23]: 57% |

Source: ChEMBL document CHEMBL2375213, “Synthesis and anticancer activity of novel spiro-isoxazoline and spiro-isoxazolidine derivatives of α-santonin” (Eur J Med Chem, 2013)
